Experimental data reported in paper PMC4561207 (Child's nervous system : ChNS : official journal of the …, 2015).

Assay: Adverse events regardless of attribution
Format: in vivo, human
Summary of the method: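 Children with recurrent/refractory CNS tumours took oral drug once daily, continuously, in 28-day cycles. Dosing was stratified by EIACD use, with start/escalation levels 20–40 mg/m² (no EIACD) or 15–32 mg/m² (EIACD). Monitoring included weekly exam, serum chemistries, CBC and urine protein for 8 weeks, and TSH before each cycle. Events other than hypertension were graded by CTCAE v3, later v4.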

## COc1cc2c(Oc3ccc4[nH]c(C)cc4c3F)ncnc2cc1OCCCN1CCCC1 [cediranib, Cediranib]
Grade 3 AE
  Anemia, events (patients): 2(2)
  Aspartate aminotransferase increased, events (patients): 2(2)
  Blurred vision, events (patients): 1(1)
  Capillary leak syndrome, events (patients): 1(1)
  Chest wall pain, events (patients): 1(1)
  Confusion, events (patients): 1(1)
  Dehydration, events (patients): 4(4)
  Depressed level of consciousness, events (patients): 2(2)
  Diarrhea, events (patients): 3(3)
  Dysphasia, events (patients): 2(2)
  Enterocolitis, events (patients): 1(1)
  Eye disorders - Other, specify, events (patients): 1(1)
  Fatigue, events (patients): 4(4)
  Headache, events (patients): 7(5)
  Hydrocephalus, events (patients): 2(2)
  Hyperkalemia, events (patients): 1(1)
  Hypermagnesemia, events (patients): 1(1)
  Hypernatremia, events (patients): 2(1)
  Hypertension, events (patients): 10(10)
  Hypertriglyceridemia, events (patients): 1(1)
  Hypokalemia, events (patients): 3(2)
  Hyponatremia, events (patients): 5(5)
  Lipase increased, events (patients): 1(1)
  Lymphocyte count decreased, events (patients): 5(3)
  Mucositis oral, events (patients): 1(1)
  Nausea, events (patients): 3(3)
  Neutrophil count decreased, events (patients): 2(2)
  Oral pain, events (patients): 2(2)
  Palmar-plantar erythrodysesthesia syndrome, events (patients): 3(3)
  Peripheral motor neuropathy, events (patients): 2(2)
  Proteinuria, events (patients): 3(3)
  Reversible posterior leukoencephalopathy syndrome, events (patients): 1(1)
  Seizure, events (patients): 3(3)
  Vomiting, events (patients): 2(2)
  Weight loss, events (patients): 1(1)
  White blood cell decreased, events (patients): 1(1)
Grade 4 AE
  Alanine aminotransferase increased, events (patients): 1(1)
  Aspartate aminotransferase increased, events (patients): 1(1)
  Hypernatremia, events (patients): 2(1)
  Hyponatremia, events (patients): 1(1)
  Hypothyroidism, events (patients): 1(1)
  Lymphocyte count decreased, events (patients): 1(1)
  Nervous system disorders - Other, specify, events (patients): 1(1)
  Papilledema, events (patients): 1(1)
  Seizure, events (patients): 1(1)
Total AE
  Abdominal pain, events (patients): 11(11)
  Acidosis, events (patients): 7(5)
  Alanine aminotransferase increased, events (patients): 70(30)
  Alkaline phosphatase increased, events (patients): 4(3)
  Anal mucositis, events (patients): 1(1)
  Anal pain, events (patients): 1(1)
  Anemia, events (patients): 7(6)
  Anorexia, events (patients): 15(12)
  Arthralgia, events (patients): 1(1)
  Aspartate aminotransferase increased, events (patients): 45(23)
  Back pain, events (patients): 5(4)
  Blood bilirubin increased, events (patients): 18(10)
  Blurred vision, events (patients): 1(1)
  Bone pain, events (patients): 3(2)
  Capillary leak syndrome, events (patients): 1(1)
  Cardiac troponin I increased, events (patients): 1(1)
  Chest wall pain, events (patients): 2(2)
  Cholesterol high, events (patients): 1(1)
  Chronic kidney disease, events (patients): 1(1)
  Confusion, events (patients): 2(2)
  Constipation, events (patients): 9(4)
  Cough, events (patients): 5(4)
  Creatinine increased, events (patients): 5(3)
  Dehydration, events (patients): 8(7)
  Depressed level of consciousness, events (patients): 2(2)
  Depression, events (patients): 3(3)
  Diarrhea, events (patients): 63(32)
  Dizziness, events (patients): 5(3)
  Dry mouth, events (patients): 1(1)
  Dry skin, events (patients): 1(1)
  Dyspepsia, events (patients): 4(4)
  Dysphasia, events (patients): 3(3)
  Edema face, events (patients): 1(1)
  Edema limbs, events (patients): 2(2)
  Endocrine disorders - Other, specify, events (patients): 2(2)
  Enterocolitis, events (patients): 1(1)
  Epistaxis, events (patients): 6(5)
  Eye disorders - Other, specify, events (patients): 2(2)
  Fatigue, events (patients): 25(20)
  Fecal incontinence, events (patients): 2(2)
  Fever, events (patients): 3(3)
  Flushing, events (patients): 3(1)
  GGT increased, events (patients): 1(1)
  Gastritis, events (patients): 2(2)
  Gastrointestinal disorders - Other, specify, events (patients): 2(2)
  Headache, events (patients): 38(19)
  Hematuria, events (patients): 5(3)
  Hemoglobin increased, events (patients): 12(6)
  Hoarseness, events (patients): 1(1)
  Hydrocephalus, events (patients): 4(3)
  Hypercalcemia, events (patients): 6(3)
  Hyperglycemia, events (patients): 22(16)
  Hyperkalemia, events (patients): 4(4)
  Hypermagnesemia, events (patients): 15(9)
  Hypernatremia, events (patients): 16(5)
  Hypertension, events (patients): 59(38)
  Hyperthyroidism, events (patients): 2(2)
  Hypertriglyceridemia, events (patients): 1(1)
  Hypoalbuminemia, events (patients): 34(17)
  Hypocalcemia, events (patients): 26(16)
  Hypoglycemia, events (patients): 6(5)
  Hypokalemia, events (patients): 23(18)
  Hypomagnesemia, events (patients): 9(7)
  Hyponatremia, events (patients): 29(13)
  Hypophosphatemia, events (patients): 21(13)
  Hypothyroidism, events (patients): 21(15)
  Hypoxia, events (patients): 1(1)
  INR increased, events (patients): 1(1)
  Intracranial hemorrhage, events (patients): 4(4)
  Investigations - Other, specify, events (patients): 2(2)
  Joint effusion, events (patients): 1(1)
  Leukoencephalopathy, events (patients): 1(1)
  Lipase increased, events (patients): 2(1)
  Lymphocyte count decreased, events (patients): 31(13)
  Malaise, events (patients): 3(1)
  Mucositis oral, events (patients): 4(4)
  Myalgia, events (patients): 3(3)
  Nausea, events (patients): 25(16)
  Nervous system disorders - Other, specify, events (patients): 4(4)
  Neutrophil count decreased, events (patients): 23(11)
  Non-cardiac chest pain, events (patients): 3(3)
  Oral pain, events (patients): 4(4)
  Pain in extremity, events (patients): 9(7)
  Pain, events (patients): 4(4)
  Palmar-plantar erythrodysesthesia syndrome, events (patients): 17(7)
  Papilledema, events (patients): 1(1)
  Pericardial effusion, events (patients): 1(1)
  Peripheral motor neuropathy, events (patients): 4(4)
  Platelet count decreased, events (patients): 26(18)
  Pleural effusion, events (patients): 1(1)
  Proteinuria, events (patients): 40(21)
  Rash acneiform, events (patients): 2(2)
  Rash maculo-papular, events (patients): 6(5)
  Rectal pain, events (patients): 1(1)
  Renal and urinary disorders - Other, specify, events (patients): 1(1)
  Respiratory, thoracic and mediastinal disorders - Other, specify, events (patients): 2(2)
  Reversible posterior leukoencephalopathy syndrome, events (patients): 2(1)
  Seizure, events (patients): 7(6)
  Serum amylase increased, events (patients): 1(1)
  Skin and subcutaneous tissue disorders - Other, specify, events (patients): 2(2)
  Skin ulceration, events (patients): 2(2)
  Stomach pain, events (patients): 3(3)
  Urinary frequency, events (patients): 2(2)
  Urinary retention, events (patients): 3(3)
  Vascular disorders - Other, specify, events (patients): 2(2)
  Voice alteration, events (patients): 2(2)
  Vomiting, events (patients): 41(21)
  Weight loss, events (patients): 5(5)
  White blood cell decreased, events (patients): 23(14)
